Sampled rows, rich in hits. Any-hit rate of the full collection: about 1.8%.
M4 ag: agonists of human muscarinic M4 receptor (CHRM4); CHO-K1 hM4/Gqi5, Fluo-8 calcium fluorescence; vehicle 0%, full acetylcholine response 100%; activation, % at 3 µM; actives 0.14% (n = 360,000);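 active = activation above the run mean over all test wells plus 3 SD, cut at about 32% in these data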;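 also: peak over basal fluorescence ratio per well then scaled between controls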
Target sequence (P08173 whole entry, looked up): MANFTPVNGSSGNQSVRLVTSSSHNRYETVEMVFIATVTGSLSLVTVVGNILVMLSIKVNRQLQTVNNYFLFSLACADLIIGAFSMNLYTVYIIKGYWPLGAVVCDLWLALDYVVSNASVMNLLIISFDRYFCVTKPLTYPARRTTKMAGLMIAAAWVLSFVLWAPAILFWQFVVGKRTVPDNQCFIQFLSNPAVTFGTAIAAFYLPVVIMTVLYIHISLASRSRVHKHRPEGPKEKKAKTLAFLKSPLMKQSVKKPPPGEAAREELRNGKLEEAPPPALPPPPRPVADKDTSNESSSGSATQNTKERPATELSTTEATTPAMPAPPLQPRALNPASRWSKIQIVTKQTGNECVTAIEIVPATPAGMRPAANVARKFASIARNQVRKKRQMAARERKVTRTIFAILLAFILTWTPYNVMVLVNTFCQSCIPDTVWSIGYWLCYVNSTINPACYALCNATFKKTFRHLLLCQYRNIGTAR
M4 PAM: CHRM4 positive allosteric modulation | activation, % at 3 µM | actives 0.4% (n = 360,000) | CHO-K1 hM4/Gqi5, Fluo-8 calcium fluorescence, ACh EC20; 0% = ACh EC20, 100% = maximal ACh;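 active = activation above its plate's cutoff, the mean activation of sample wells plus 3 SD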
CHRM5 PAM: potentiates acetylcholine response at human M5 receptor | actives 0.3% (n = 360,000) | AID 624038 | CHO-K1 hM5, Fluo-8 calcium, ACh EC20 PAM; 0% = ACh EC20, 100% = ACh EC100 | activation, % at 3 µM | P08912;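 active = activation above the run cutoff, the mean activation of all test compounds plus 3 SD, cut at about 18% in these data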
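System: CHO-K1 hM5 cells. Reagent: acetylcholine, EC20 level. Compound dosing: single dose, 3 µM nominal final test concentration. Timing: Post-acetylcholine fluorescence recording 140 s. Detection: Fluo-8 calcium fluorescence. Read-out: % activation, ACh-normalized. Benchmarks: ACh EC20 and EC100 wells. Repeats: singlicate, one well per test compound.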
CHRM5 antagonist: antagonists of human muscarinic M5 receptor (CHRM5) | inhibition, % at 3 µM | AID 624040 | P08912 | actives 0.59% (n = 360,000) | CHO-hM5 cells, Fluo-8 calcium fluorescence, ACh EC80;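 active = inhibition above a per-plate cutoff, the mean of that plate's test compounds plus 3 SD, cut at about 27% in these data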
CHRM5 agonist: CHRM5 agonism in calcium assay; CHO-K1 hM5 cells, Fluo-8 calcium fluorescence; 0% DMSO wells, 100% maximal acetylcholine response; P08912; AID 624037; actives 0.19% (n = 360,000); activation, % at 3 µM;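 active = activation above the run's mean over test compounds plus 3 SD, cut at about 23% in these data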;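 also: signal is peak over basal fluorescence ratio across the kinetic read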
M4 antag: antagonists of human muscarinic M4 receptor (CHRM4) | CHO-hM4 cells, ACh EC80, Fluo-8 calcium fluorescence | inhibition, % at 3 µM | actives 0.73% (n = 360,000);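 active = inhibition above its plate's cutoff, the mean inhibition of sample wells plus 3 SD, cut at about 27% in these data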
Numbers stand for hits; – = inactive.

SMILES	M4 ag	M4 PAM	CHRM5 PAM	CHRM5 antagonist	CHRM5 agonist	M4 antag
CCn1nc(C(=O)O)c(=O)c2cc3c(cc21)OCO3	–	–	–	–	–	34.3
CCN1/C(=C/c2ccc3cccc(C)c3[n+]2CC)Sc2ccccc21	–	–	–	27	–	31
CCc1sc(C(=O)Nc2ncccc2C)cc1C	–	–	–	–	–	–
Cc1cnc(-c2nc3ccccc3n2C(C)C(=O)Nc2c(C)cccc2C)cn1 (stereo not given)	–	–	–	–	–	–
CC(C)Cn1c(N)c(C(=O)CSc2nnc(C3CC3)n2C2CC2)c(=O)n(C)c1=O	–	–	–	–	–	–
CN(C)CC/C=C1\c2ccc(F)cc2Sc2cc(F)c(Cl)cc21	–	–	–	99	–	99
CC1CC(C)CN(C(=O)COC(=O)c2ccc(Cl)nc2)C1 (stereo not given)	–	–	–	–	–	–
Nc1c(C(=O)NCc2ccc3c(c2)OCO3)nnn1Cc1ccc(Br)cc1	–	–	–	–	30	–
O=C(Cc1ccc(NC2=NC3CS(=O)(=O)CC3S2)cc1)NCc1ccccc1 (stereo not given)	–	–	–	–	–	–
CC(C)c1ccc(CNc2ccc(N3CCOCC3)cc2)cc1	–	–	–	–	–	–
CCC(=O)N1CCc2cc(Br)cc(S(=O)(=O)NCC3CCCO3)c21 (stereo not given)	–	–	–	–	–	–
CCOc1ccc(N2C(=O)CSC2=S)cc1	–	–	18	–	–	–
COc1ccc(Cl)cc1NC(=O)COC(=O)CCNS(=O)(=O)c1cccs1	–	–	–	–	–	–
COc1cccc(C(=O)Oc2cc3c4c(c2)C(C)=CC(C)(C)N4C(=O)C3=O)c1	–	–	–	46	57	–
O=C(c1cccc(Br)c1)N1CCN(c2cnn(-c3ccccc3)c(=O)c2Cl)CC1	–	34.7	–	–	–	–
CC1CCCN(CCOc2ccc(Br)cc2)C1 (stereo not given)	–	–	–	–	–	–
O=C(Nc1nnc(CCS(=O)(=O)c2ccc3ccccc3c2)s1)c1cccs1	–	21.2	–	–	–	–
O=C(N/N=C\c1c(O)ccc2ccccc12)c1ccc(O)cc1	–	–	–	–	–	–
Nc1c(Cl)ncnc1NCc1ccccc1	–	–	–	–	–	–
CC1CCN(CCNC(=O)c2ccc3c(=O)n(Cc4ccc(Cl)cc4)c(=S)[nH]c3c2)CC1	59	–	–	–	–	29
CCOc1cc(NCc2ccccc2)c2ncn(C(C)C)c2c1	–	–	–	–	–	–
CC(=O)Nc1cccc(C(=O)/C=C/c2ccc(N(C)C)cc2)c1	67.9	–	–	34.4	73.6	38.9
COCCCNC(=O)c1cc(S(=O)(=O)N2CCC3(CC2)OCCO3)ccc1F	–	–	–	–	–	–
OC(CC#CCN1CCCCC1)(c1ccccc1)c1ccccc1	–	–	–	–	–	44
Nc1ccc(/C=C/C(=O)c2cccs2)cc1	–	–	–	–	33	–
SMILES	M4 ag	M4 PAM	CHRM5 PAM	CHRM5 antagonist	CHRM5 agonist	M4 antag
Cn1ccc(C(=O)OCC(=O)Nc2cccc(Cl)c2)n1	–	–	–	–	–	–
COC(=O)c1c(Sc2ccccc2)c2ccccc2n1C	–	–	–	–	58	–
CCC(C)n1c(=O)c(C(=O)Nc2ccccc2S(N)(=O)=O)c(O)c2ccccc21 (stereo not given)	–	–	27	–	–	–
Cc1occc1C(=O)Nc1ccc(Br)cc1F	–	–	30	–	–	–
O=C(C[n+]1ccccc1)N1c2ccccc2Sc2ccccc21	–	–	–	98	–	99
C=CCN(C)CC/C=C1\c2ccccc2CSc2ccccc21	–	–	–	62.0	–	52.1
Cc1ccc(-c2noc(-c3ccno3)n2)cc1	–	31	–	–	–	–
Cc1ccc(S(=O)(=O)N2CCN(C(=S)NCC3CCCO3)CC2)cc1 (stereo not given)	–	–	–	–	–	–
Cc1cc(C)c2c(n1)sc1c(N3CCN(C)CC3)ncnc12	–	–	–	–	–	–
CCOc1cc(C(=O)Nc2ccc(N3CCN(C(C)=O)CC3)cc2)cc(OCC)c1OCC	–	–	18	–	–	–
COCCCN1CCN(C2Cc3ccccc3Sc3ccc(Cl)cc32)CC1 (stereo not given)	–	–	–	30	–	–
Cc1cc(NC(=O)c2nn(C)c(C)c2Br)no1	–	–	–	–	–	–
O=C(NCCCN1CCOCC1)c1ccc(Sc2cccc(Cl)c2)c([N+](=O)[O-])c1	–	–	–	–	–	47
Cc1cccc(NC(=O)COc2coc(CN3CCN(c4ccccc4)CC3)cc2=O)c1	–	–	–	–	–	–
CN1CCN(S(=O)(=O)c2ccc(NC(=O)c3cccc(S(=O)(=O)N4CCCC4)c3)cc2)CC1	–	–	–	29	–	37
CN(C)NC(=S)NC1CCS(=O)(=O)C1 (stereo not given)	–	–	21.1	–	–	–
CN(CCCCCCCCC(=O)/C=N/O)Cc1ccccc1	–	–	–	–	–	73
CCOC(=O)c1ccc(NC(=O)c2ccc(C)c(S(=O)(=O)N3CCOCC3)c2)cc1	–	–	–	29	–	39
COCCCNc1cc(C)nc2ccccc12	–	–	–	–	–	–
Cc1csc2c(N3CCN(C(=O)Nc4ccccc4)CC3)ncnc12	–	–	–	–	–	–
Cn1nc(C(F)(F)F)c(-c2ccc(Br)cc2)c1NC(=O)Nc1ccc(F)cc1F	–	–	–	30	–	–
COC1=C(OC)c2ccccc2C(C(=O)O)N/C1=C(/C)Nc1ccncc1 (stereo not given)	–	–	–	–	–	28.8
CN(CC(=O)Nc1cccc(C#N)c1)Cc1ccc(Cl)cc1	–	–	–	–	–	–
O=C(O)CCNC(=O)c1ccc(NC(=O)Cc2ccc(Cl)cc2)cc1	–	–	–	–	–	–
